The EternaBench riboswitch data

Test system: MS2 coat protein
Experiment: apparent Kd, MS2 coat protein; higher = weaker binding; RNA-MaP array; FMN 200 µM where present
Procedure, shortened: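 Designs on Illumina sequencing-chip clusters, transcribed by stalled E. coli RNA polymerase, were exposed to SNAP-549-labelled MS2 coat protein in doubling steps from 0.7 or 1.5 nM up to 3 µM, without and then with constant ligand. The buffer held 100 mM Tris-HCl pH 7.5, 80 mM KCl, 4 mM MgCl2, BSA, DTT, yeast tRNA and Tween-20. Apparent Kd values are medians of filtered per-cluster binding-curve fits to green signal normalised to red-channel RNA signal and control-cluster median Fmax.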

[1] = designed as: OFF switch for flavin mononucleotide, no ligand
[2] = ligand present: flavin mononucleotide, designed as: OFF switch for flavin mononucleotide
[3] = designed as: ON switch for flavin mononucleotide, no ligand
[4] = ligand present: flavin mononucleotide, designed as: ON switch for flavin mononucleotide

Row | Sequence | apparent Kd [1] [nM] | apparent Kd [2] [nM] | apparent Kd [3] [nM] | apparent Kd [4] [nM]
1 | AAAUUCAGAGGAUAUGCGCAUAGAUAAGACUUUGUUUCUUAACAUGAGGAUCACCCAUGUAGAAGGCUGUAAAA | 19.4 | 19.8 | – | –
2 | UGAUCGAAAGAUCAUAGAUUCUGCUAGGAUAUGCAGAAGUUUCGAUUUACAUGAGGAUCACCCAUGUAGAAGGAGUAGAGUCUA | 6.12 | 6.54 | – | –
3 | GGAGCACACAUUAACAUGAGGAUCACCCAUGUCAAAAGACAUGAGGAUAUGGAUCCGAAAAGGAUCCAGAAGGCAUCGUGCUCC | – | – | 413 | 24.7
4 | GCAGCACUUUAUUACAUGAGGAUCACCCAUGUCGAUUGUUAUGAGGAUAUGCAUCGGAUGAAGAUGCAGAAGGCAUUGUGCUGC | – | – | 7.24 | 6.04
5 | AGAUAACACCAGAAGGACAUGAGGAUCACCCAUGUAGGAUAUGGGCAUCACUCGAGAAAGAAAAGACCAUAUGGACACAUGGUC | – | – | 160 | 13.2
6 | GCUAGGCAUGUCAGGAUAUGCUGAACCUUGGUUCAGCAGAAGGGACAUGAGGAUCACCCAUGUGCCAACCUAGC | 57.4 | 613 | – | –
7 | GUGCCUCAGAACAUGAGGAUCACCCAUGUGCUGCGGGCACCGUAGGAUAUGAUGGUACGCUACCAUCAGAAGGAUGAUGGUACC | – | – | 4.83 | 4.92
8 | UGGUACUAGGGAGGAUAUGGGAAGAUACAUGAGGAUCACCCAUGUUUAAGAAUGCCGAGAGACAACUAGAAGGCCCUAGUACCU | – | – | 240 | 22.2
9 | UGCUACCUAGGAUAUACAUGAGGAUCACCCAUGUGAUUCGGUGGCGCGAUCCUUGAAAGUAGAAGGAGGAGCAA | 38.4 | 27.4 | – | –
10 | UUCAAAUUCGUAGGAUAUGUAUAAAUUUUCUACAUGAGGAUCACCCAUGUUACCAUUUUAAAUUGACAGAAGGACGUAAUCUAA | – | – | 22.5 | 8.74
11 | GUACUACAUGAGGAUCACCCAUGUGAGGAUAUGCGAAUUUCAUCAAAAGAUGAAAUUUGCAGAAGGCACAGUAC | 31.2 | 29 | – | –
12 | AAUUAAUUAAUUAAUAUACAUGAGGAUCACCCAUGUAAGAUCAAGGAUAUCAGCUCGAAUAGAGCUGAGAAGGUGAUCACAUGU | – | – | 533 | 674
13 | AGUGGCCGAGGAUAUACGGACGUGUCGCCGGGUGUCGUGGGACAUGAGGAUCACCCAUGUAGAAGGUGGUUGUU | 170 | 219 | – | –
14 | AAAGCAACAUGAGGAUCACCCAUGUAGGAUAUCGCUAUUGUAAUCAUGAAACAUGAUUACAAUAGCGAGAAGGACAUAUGCUUU | 6.77 | 9.48 | – | –
15 | GCACUUAGAGUUGAACCGUUUCGAACAUGAGGAUCACCCAUGUAGGAUAUGCUAAUAGUAUUGAAGCAGAAGGACAAUAAGUGC | 6.43 | 6.05 | – | –
16 | GUGGACGUCGUAGGAUAUGUAGGAUAUUCCUACAUGAGGAUCACCCAUGUUGAAAUGGAAGAAGGACAGAAGGACGAUGUCCAG | – | – | 58.5 | 12.7
17 | CUGGUGUCAGGAUAUGCAUAGCAGUGACCGAAACCCGGUCAGCAGAAGGGACAUGAGGAUCACCCAUGUUAAUA | 23 | 64.1 | – | –
18 | AAGUCGGUAGAUAAUAAUGAUUACAUGAGGAUCACCCAUGUAUAGGAUAUCGUCAGGAAUACUGACGAGAAGGAUACAUCCGAC | 17.6 | 30 | – | –
19 | CGCAGACAUUGGACCUGGUAACAUGAGGAUCACCCAUGUAUCAGAAGGUACUUAUAGAGAUUAAGUAAGGAUAUGAAGUUUGUG | – | – | 5.34 | 6.55
20 | GAGUGGUGGAGAGGAUAUACAUUGUUAUUCACUGUAGAAGGUUCUAACAUGAGGAUCACCCAUGUAGGACUAUUCCUGUGUUUU | – | – | 13.4 | 10.4
21 | GAGUGCUGAGGAUAUACAUGAGGAUCACCCAUGUGCUUCAACUAGGAGACUAGUAUUGGUAGAAGGCAGUACUC | 16.5 | 104 | – | –

Row | Sequence | apparent Kd [1] [nM] | apparent Kd [2] [nM] | apparent Kd [3] [nM] | apparent Kd [4] [nM]
22 | AGCUAGUCAGGAUAUACAAACAUGUCGAGAGACGUGAAGGGACAUGAGGAUCACCCAUGUAGAAGGGACUAGCA | 59 | 234 | – | –
23 | CUCCUACAUGAGGAUCACCCAUGUCAGGAUAUCUCAGUGGCACCUAAAGGCGCCACCCAGAGAAGGGACGUGCA | 11.6 | 14.8 | – | –
24 | UUAAAUCGAAACAUGAGGAUCACCCAUGUGUUGUAAUUAAUAUAGGAUAUGUGUAUACUUUUAUAACAGAAGGAUGAUAAUACU | – | – | 22.2 | 16.9
25 | UGAGUCUGCUGAGGAUAUUGCUCGUGCGUACAUGAGGAUCACCCAUGUGUCUUGAUCCUCUUCUGCAAGAAGGCAGCUCUCUCU | 775 | 444 | – | –
26 | UUGGACGUCGUAGGAUAUGUAGGAUAUUCCUACAUGAGGAUCACCCAUGUUGACAUGGAAGAAGGACAGAAGGACGAAGUCCAU | – | – | 261 | 4.54
27 | CACGGUGAUGUAGGAUAUAUGCUGGAAUACAGCAUAGAAGGACAUGAGGAUCACCCAUGUAAAGUGUCUCCAAAUAACACCGUG | 31.1 | 77 | – | –
28 | GGCAUGCAAAUAAAACAUGAGGAUCACCCAUGUGAGUCUCAUGAGGAUAUGCAGGUCAAAGACUUGCAGAAGGCAUGGCGUGCC | – | – | 1950 | 132
29 | CGCACUUAGCGAGGAUAUGUUAAACAUGAGGAUCACCCAUGUGAUUUAGUAUCAAUAUUAGUGAAACAGAAGGCGCUUAGUGCG | 14 | 13.2 | – | –
30 | AAAUAAAGCAGUGUAUUAAGAUAACAUGAGGAUCACCCAUGUAGAAGGCUCGAGCAAAAUGCUCGAGAGGAUAUACAACACUGC | 5.04 | 9.55 | – | –
31 | CUUUUGUGAGGAUAUCAGUAGUUAAAAAAUAAAAUUACUACUGAGAAGGCACAUGAGGAUCACCCAUGUUCCUC | 42.5 | 308 | – | –
32 | GACUGAUUACAGAAGGUGUUUGACAUGAGGAUCACCCAUGUGUUAUUCAGUUUCAUUGAAUUUAACAAGGAUAUGUAUAUAUCA | – | – | 220 | 101
33 | GCGUCGUCGACUGAUAACAAGCCUAGAAGGCGGACAUGAGGAUCACCCAUGUCUGAUCCUCGGCCCGAGGAUAUAGGUUAAUGG | 28.6 | 13.4 | – | –
34 | GUAGCAUACCGAGGAUAUUCAGGGCGUGGAUAUACAUGAGGAUCACCCAUGUGGCGGAAGCCUAGGGAGAAGGCGGAAUGCUAC | – | – | 21.3 | 16.8
35 | GAUAAGGGAGGAUAUACGGAACGGUUUAUGCUCAGUGAGGCACAUGAGGAUCACCCAUGUAGAAGGCCCGACAG | 28.2 | 120 | – | –
36 | CACCGUUACAGAGGAUAUGACACAUGAGGAUCACCCAUGUAAUAAAUGAGAAUUUCGAAUGUAACUCAGAAGGCUGGAAUCGGC | 30.5 | 52.8 | – | –
37 | CACGCGAAAAGGAGUACAUGAGGAUCACCCAUGUAGGGUGGGAGAAGGCCGGUCGAGAGGUUUAUGGAGGAUAUUUAGGUGUUG | – | – | 78.8 | 52.5
38 | GACGUACAUGAGGAUCACCCAUGUACAAACGUACAAGGAUAUGUGUGGAAACCGUACUAUACAGAAGGUGUUUGUC | – | – | 14.3 | 14.1
39 | AAACCCUGAGGAUAUACAUAACAACAAAGCCUCACGUGCCAACAUGAGGAUCACCCAUGUAGAAGGCAGGCCAA | 12.8 | 41.7 | – | –
40 | AAUGGGCACCAGAAGGACAUGAGGAUCACCCAUGUAGGAUAUGGGCGUUGAAGAUGUCGGAACGAGUUGCUGGAAAGAUAUGGA | – | – | 194 | 20.6
41 | CAGGGAACAGGAUAUACAUGAGGAUCACCCAUGUGUUCCAGCUAGGAAACUAGCAAAUGUAGAAGGGUUCCCUG | 174 | 922 | – | –
42 | UUCGAGUUGCAAGGAUAUCUUAUUUAGAUUUUAAGAGAAGGUGCUUCACAGCUACAUGAGGAUCACCCAUGUCUUUCUUCUUAU | – | – | 29.7 | 23.7
